ChEMBL document CHEMBL1142011, “Discovery of an exceptionally potent and selective class of fatty acid amide hydrolase inhibitors enlisting proteome-wide selectivity screening: concurrent optimization of enzyme inhibitor potency and selectivity” (Bioorg Med Chem Lett, 2005)
“And” between values parts separate entries of the source, which are not always exact repeats. Equal values may be shown once.

Key:
[1] = biological target: T1, Fatty-acid amide hydrolase 1 (Mus musculus, UniProt O08914); assay: Inhibitor affinity towards enzymes of class serine hydrolase was determined using biotin or fluorescent as radioligand (FP-biotin or FP-Rh)
T1 sequence (O08914 whole entry): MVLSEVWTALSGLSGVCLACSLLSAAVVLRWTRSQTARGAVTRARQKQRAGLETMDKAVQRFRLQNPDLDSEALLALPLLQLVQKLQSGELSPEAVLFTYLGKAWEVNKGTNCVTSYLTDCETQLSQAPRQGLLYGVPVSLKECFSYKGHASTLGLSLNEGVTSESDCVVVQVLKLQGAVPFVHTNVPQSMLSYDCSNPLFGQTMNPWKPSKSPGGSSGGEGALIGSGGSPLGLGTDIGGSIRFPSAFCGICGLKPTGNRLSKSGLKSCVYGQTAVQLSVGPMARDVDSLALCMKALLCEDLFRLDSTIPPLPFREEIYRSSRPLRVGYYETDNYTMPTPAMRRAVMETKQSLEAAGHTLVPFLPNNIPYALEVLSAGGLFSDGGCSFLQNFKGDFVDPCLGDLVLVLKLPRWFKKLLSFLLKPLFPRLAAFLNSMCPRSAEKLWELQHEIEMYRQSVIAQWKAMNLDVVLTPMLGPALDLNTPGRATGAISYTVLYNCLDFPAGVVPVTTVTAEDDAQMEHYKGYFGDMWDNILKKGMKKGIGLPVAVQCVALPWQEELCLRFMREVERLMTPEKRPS

Liver carboxylesterase 1 = biological target: T2, Liver carboxylesterase 1 (Homo sapiens, UniProt P23141); assay: Inhibitory concentration of triacylgylcerol hydrolase using FP-Rh radioligand
T2 sequence (P23141 whole entry): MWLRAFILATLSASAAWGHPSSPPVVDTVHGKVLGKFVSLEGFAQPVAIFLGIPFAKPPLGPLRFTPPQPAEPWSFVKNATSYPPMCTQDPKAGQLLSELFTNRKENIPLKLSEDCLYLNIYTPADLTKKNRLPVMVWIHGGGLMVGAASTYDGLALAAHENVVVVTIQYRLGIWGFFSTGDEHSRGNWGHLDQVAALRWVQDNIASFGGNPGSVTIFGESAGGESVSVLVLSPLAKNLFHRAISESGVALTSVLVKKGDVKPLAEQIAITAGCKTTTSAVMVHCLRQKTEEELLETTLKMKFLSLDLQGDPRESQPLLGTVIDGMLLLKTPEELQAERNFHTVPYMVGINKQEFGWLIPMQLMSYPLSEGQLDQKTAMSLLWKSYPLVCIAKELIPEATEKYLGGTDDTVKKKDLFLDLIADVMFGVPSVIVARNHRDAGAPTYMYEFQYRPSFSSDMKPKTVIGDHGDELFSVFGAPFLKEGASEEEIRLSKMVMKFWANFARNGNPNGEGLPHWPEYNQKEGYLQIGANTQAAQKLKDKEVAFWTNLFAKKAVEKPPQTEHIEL
In short: (§1)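 Competitive activity-based profiling of native membrane proteomes (brain, heart) with no purified enzyme or substrate. Proteome was incubated with rhodamine-tagged fluorophosphonate (FP-Rh) across systematically varied inhibitor concentrations under kinetically controlled conditions. Labeled serine hydrolases were resolved by SDS-PAGE and fluorescence-detected. Loss of band labeling gave IC50 for each enzyme.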

[2] = biological target: T3, Fatty-acid amide hydrolase 1 (Homo sapiens, UniProt O00519); assay: Inhibitory concentration of fatty acid amide hydrolase using FP-Rh radioligand; in short: as §1
T3 sequence (O00519 whole entry): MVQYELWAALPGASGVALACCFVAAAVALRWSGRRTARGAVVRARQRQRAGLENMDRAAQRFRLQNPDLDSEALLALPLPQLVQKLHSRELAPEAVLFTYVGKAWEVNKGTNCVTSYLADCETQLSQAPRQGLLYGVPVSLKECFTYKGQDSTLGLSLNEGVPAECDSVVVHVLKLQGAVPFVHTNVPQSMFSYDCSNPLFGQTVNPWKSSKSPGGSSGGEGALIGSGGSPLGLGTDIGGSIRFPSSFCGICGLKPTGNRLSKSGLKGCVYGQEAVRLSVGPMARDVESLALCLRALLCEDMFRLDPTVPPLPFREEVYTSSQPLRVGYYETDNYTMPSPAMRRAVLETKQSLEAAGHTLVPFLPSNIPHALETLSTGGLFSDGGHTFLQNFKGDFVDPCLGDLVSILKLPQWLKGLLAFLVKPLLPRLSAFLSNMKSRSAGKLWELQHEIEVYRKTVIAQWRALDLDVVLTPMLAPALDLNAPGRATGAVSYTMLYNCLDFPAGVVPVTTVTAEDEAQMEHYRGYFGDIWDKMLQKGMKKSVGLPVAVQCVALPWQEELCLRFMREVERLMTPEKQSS

[3] = Concentration of 50% inhibition of KIAA1363 was determined using FP-Rh as radioligand; in short: as §1

Row | Ki [1] | IC50 (Liver carboxylesterase 1) | IC50 [2] | IC50 [3] | Compound
1 | 0.011 µM | 0.2 µM | 0.1 µM | > 100 µM | O=C(CCCCCc1ccccc1)c1ncc(-c2ccccn2)o1
2 | – | – | – | > 100 µM | O=C(CCCCCCc1ccccc1)c1ncc(-c2ccccn2)o1
3 | 0.003 µM | 20 µM | 0.004 µM | > 100 µM | CCCCCCCC/C=C\CCCCCCCC(=O)c1nnc(-c2ccccn2)o1
4 | 0.0002 µM | 0.001 µM | 0.001 µM | 10 µM | O=C(CCCCCc1ccccc1)c1nc2ncccc2o1
5 | 0.025 µM | 0.005 µM | 2 µM | 0.2 µM | O=C(CCCCCCCc1ccccc1)C(F)(F)F
6 | 0.14 µM | 0.07 µM | 10 µM | 0.5 µM | CCCCCCCCCCCC(=O)C(F)(F)F
7 | 0.37 µM | 10 µM | 10 µM | > 100 µM | CCCCCCCC/C=C\CCCCCCCC(=O)c1nc2ccccc2o1
8 | 0.13 µM | 0.01 µM | 10 µM | 0.4 µM | CCCCCCCCCC(=O)C(F)(F)F
9 | 0.016 µM | 20 µM | 0.2 µM | > 100 µM | CCCCCCCC/C=C\CCCCCCCC(=O)c1nnc(-c2ccccc2)o1
10 | 0.0078 µM | 6 µM | 0.03 µM | > 100 µM | O=C(CCCCCCCCc1ccccc1)c1ncc(-c2ccccn2)o1
11 | 0.00029 µM | – | – | – | O=C(CCCCCCCc1ccccc1)c1nnc(-c2ccco2)o1
12 | 0.22 µM | 0.02 µM | 10 µM | > 100 µM | O=C(CCCCCc1ccccc1)c1nc2ccccc2o1
13 | 1.2 µM | 0.002 µM | 30 µM | 1.5 µM | CCCCCCCC(=O)C(F)(F)F
14 | – | 0.2 µM | 0.0006 µM | 60 µM | O=C(CCCCCCCc1ccccc1)c1nnc(-c2ccccn2)o1
15 | 0.00085 µM | – | – | – | O=C(CCCCCc1ccccc1)c1nnc(-c2cccnc2)o1
16 | 0.0075 µM | 1 µM | 0.008 µM | > 100 µM | O=C(CCCCCCCc1ccccc1)c1ncc(-c2ccccn2)o1
17 | 0.002 µM | – | – | – | O=C(CCCCCCc1ccccc1)c1nnc(-c2ccccc2)o1

Row | Ki [1] | IC50 (Liver carboxylesterase 1) | IC50 [2] | IC50 [3] | Compound
18 | 0.32 µM | 50 µM | 5 µM | > 100 µM | CCCCCCCC/C=C\CCCCCCCC(=O)c1ncc(-c2ccccc2)o1
19 | 0.1 µM | 0.001 µM | 5 µM | 0.2 µM | O=C(CCCCCCc1ccccc1)C(F)(F)F
20 | 0.09 µM | – | – | – | CCCCCCCC/C=C\CCCCCCCC(=O)c1nnco1
21 | 0.00028 µM | 0.003 µM | 0.0003 µM | 20 µM | O=C(CCCCCCc1ccccc1)c1nc2ncccc2o1
22 | 0.001 µM | 0.1 µM | 0.02 µM | > 100 µM | O=C(CCCCCCc1ccccc1)c1nnc(-c2cccnc2)o1
23 | 0.018 µM | 50 µM | 0.2 µM | > 100 µM | CCCCCCCC/C=C\CCCCCCCC(=O)c1ncc(-c2ccccn2)o1
24 | 0.1 µM | 9 µM | 2 µM | > 100 µM | CCCCCCCC/C=C\CCCCCCCC(=O)c1ncco1
25 | 0.24 µM | 4.6 µM | 6.4 µM | 6.6 µM | CCCCCCCCCCCCCCCCCC(=O)C(F)(F)F
26 | 0.001 µM | 0.03 µM | 0.02 µM | > 100 µM | O=C(CCCCCCc1ccccc1)c1nnc(-c2ccncc2)o1
27 | 0.00085 µM and 0.00083 µM | 0.5 µM | 0.0008 µM | 3 µM | O=C(CCCCCCCCc1ccccc1)c1nnc(-c2ccccn2)o1
28 | – | 0.03 µM | 0.004 µM | 50 µM | O=C(CCCCCc1ccccc1)c1nnc(-c2ccccn2)o1
29 | – | 0.14 µM | 0.001 µM | 90 µM | O=C(CCCCCCc1ccccc1)c1nnc(-c2ccccn2)o1
30 | 0.00039 µM | 0.005 µM | 0.0003 µM | 20 µM | O=C(CCCCCCCc1ccccc1)c1nc2ncccc2o1
31 | 0.00052 µM | 0.005 µM | 0.0001 µM | 10 µM | O=C(CCCCCCCCc1ccccc1)c1nc2ncccc2o1
32 | 0.0023 µM | 1 µM | 0.04 µM | 60 µM | CCCCCCCC/C=C\CCCCCCCC(=O)c1nc2ncccc2o1
33 | 0.17 µM | 0.0005 µM | 5 µM | 0.8 µM | O=C(CCCCCc1ccccc1)C(F)(F)F
34 | 0.00056 µM | – | – | – | O=C(CCCCCCc1ccccc1)c1nnc(-c2ccco2)o1

Row | Compound | Ki [1] | IC50 (Liver carboxylesterase 1) | IC50 [2] | IC50 [3]
35 | CCCCCCCC/C=C/CCCCCCCC(=O)C(F)(F)F | 0.08 µM | 5 µM | 5 µM | 1 µM
